Assay results as given in ChEMBL document CHEMBL3877285, “Design of a doxorubicin-peptidomimetic conjugate that targets HER2-positive cancer cells” (Eur J Med Chem, 2017).
Values belong to the compound of their own block, whether it stands above or below them.

How the values were obtained:
[1] = Antiproliferative activity against human MCF10A cells after 72 hrs by CellTiter-Glo assay; type: cell-based; settings: MCF-10A
In short: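 Cells were kept at 37 °C, 5% CO2. Media: RPMI-1640 (BT-474, MCF-7), EMEM (Calu-3), McCoy's (SKBR-3), DMEM (MCF-10A), each with 10% FBS, 1% pen-strep and 1% insulin. 10,000 cells per well were dosed with serial dilutions in serum-free medium. Luminescence was read by CellTiter-Glo and IC50 taken from the dose-response curve. Each experiment was run three times (SD).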

[2] = Cell cycle arrest in human BT474 cells assessed as G0/G1 phase accumulation at 1 uM incubated for 1 hr followed by 24 hrs incubation in drug free medium by propidium iodide staining based flow cytometry; type: functional; settings: BT-474
In short: (§1)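 About 2 × 10⁵ BT-474 cells were exposed to 1 μM for 1 h, then kept 24 h in drug-free, serum-free medium. Cells were fixed in 70% ethanol (2 h, −20 °C) and stained with 100 μg/mL RNase plus 40 μg/mL propidium iodide (4 °C, 30 min). DNA content was read on 10,000 cells by FACS. Experiments were done in triplicate.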

[3] = Cell cycle arrest in human BT474 cells assessed as S phase accumulation at 1 uM incubated for 1 hr followed by 24 hrs incubation in drug free medium by propidium iodide staining based flow cytometry (reference value: 8.4 to 13.6%); type: functional; settings: BT-474
In short: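 About 2 × 10⁵ BT-474 cells exposed 1 h, then 24 h in drug-free, serum-free medium. Cells were fixed in 70% ethanol for 2 h at −20 °C, then stained with 100 μg/mL RNase plus 40 μg/mL propidium iodide for 30 min at 4 °C. DNA content was read by FACS (10,000 events). Triplicate.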

[4] = Cell cycle arrest in human BT474 cells assessed as G2/M phase accumulation at 1 uM incubated for 1 hr followed by 24 hrs incubation in drug free medium by propidium iodide staining based flow cytometry; type: functional; settings: BT-474; in short: as §1
[5] = biological target: T1, Receptor tyrosine-protein kinase erbB-2 (Homo sapiens, UniProt P04626); test: Binding affinity to HER2 extracellular domain (unknown origin) by SPR assay
[6] = Antiproliferative activity against human MCF7 cells after 72 hrs by CellTiter-Glo assay; type: functional, cell-based; settings: MCF7, 72 h
In short: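 Cells were kept at 37 °C, 5% CO2. 10,000 cells per well were dosed with serial dilutions in serum-free medium. Luminescence was read by CellTiter-Glo and IC50 taken from the dose-response curve. Each experiment was run three times (SD).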

[7] = Drug uptake in nucleus of human SKBR3 cells at 5 uM after 30 mins by DAPI staining based confocal microscopic method; type: ADME, cell-based; settings: sk-br-3, 0.5 h
In short: (§2)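 SKBR-3 cells were seeded for 24 h, then exposed to 5 μM at 37 °C for 30 min, 4 h or 24 h. Cells were PBS-washed, fixed in methanol at −20 °C for 5 min and mounted with DAPI.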

[8] = Drug uptake in nucleus of human SKBR3 cells at 5 uM after 4 hrs by DAPI staining based confocal microscopic method; type: ADME, cell-based; settings: sk-br-3, 4 h; in short: as §2
[9] = Drug uptake in cytoplasm of human SKBR3 cells at 5 uM after 4 hrs by DAPI staining based confocal microscopic method; type: ADME, cell-based; settings: sk-br-3, 4 h; in short: as §2
[10] = Drug uptake in cytoplasm of human SKBR3 cells at 5 uM after 24 hrs by DAPI staining based confocal microscopic method; type: ADME, cell-based; settings: sk-br-3, 24 h; in short: as §2
[11] = Drug uptake in human MCF7 cells at 5 uM after 24 hrs by DAPI staining based confocal microscopic method; type: ADME, cell-based; settings: mcf7, 24 h
[12] = Drug degradation in human SKBR3 cells at 50 uM after 4 hrs by HPLC method; type: ADME, cell-based, SK-BR-3; settings: read-out: Drug degradation
In short: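 About 15,000 trypsinised SKBR-3 cells were resuspended with 50 μM (final) conjugate in serum-free medium at 37 °C, one sample per time point (0 min–48 h). Cells were lysed with chilled acetonitrile, sonicated and centrifuged, and the supernatant was cleaned on Sep-Pak. Intact-conjugate peak area was measured by C18 reversed-phase HPLC and expressed relative to time zero. Each time point was run in triplicate.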

[13] = Antiproliferative activity against human BT474 cells after 24 hrs by CellTiter-Glo assay; type: functional, cell-based; settings: BT-474, 24 h
In short: (§3)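 10,000 cells per well, plated the day before treatment. Triplicate wells got serially diluted drug (0.001 to 100 μM) in serum-free medium at 37 °C. 1% SDS and 1% DMSO served as controls. After a PBS wash, CellTiter-Glo was added for about 20 min and luminescence read. IC50 came from the dose-response curve. Each experiment was run three times (SD).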

[14] = Antiproliferative activity against human BT474 cells after 48 hrs by CellTiter-Glo assay; type: functional, cell-based; settings: BT-474, 48 h; in short: as §3
[15] = Antiproliferative activity against human SKBR3 cells after 24 hrs by CellTiter-Glo assay; type: functional, cell-based; settings: SK-BR-3, 24 h; in short: as §3
[16] = Antiproliferative activity against human Calu3 cells after 24 hrs by CellTiter-Glo assay; type: functional, cell-based; settings: Calu-3, 24 h; in short: as §3
[17] = Antiproliferative activity against human Calu3 cells after 48 hrs by CellTiter-Glo assay; type: functional, cell-based; settings: Calu-3, 48 h; in short: as §3
[18] = Drug uptake in cytoplasm of human SKBR3 cells at 5 uM after 30 mins by DAPI staining based confocal microscopic method; type: ADME, cell-based; settings: sk-br-3, 0.5 h
In short: (§4)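 SKBR-3 cells were seeded and treated 24 h later, then incubated at 37 °C for 30 min, 4 h or 24 h. Cells were fixed with methanol for 5 min at −20 °C and mounted in DAPI.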

[19] = Drug uptake in human SKBR3 cells at 5 uM after 24 hrs by DAPI staining based confocal microscopic method; type: ADME, cell-based; settings: sk-br-3, 24 h; in short: as §4
[20] = Drug uptake in human MCF7 cells at 5 uM after 30 mins by DAPI staining based confocal microscopic method; type: ADME, cell-based; settings: mcf7, 0.5 h
In short: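 MCF-7 cells were run like the SKBR-3 imaging: 37 °C for 30 min, 4 h or 24 h, methanol fixation at −20 °C, and DAPI mounting.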

[21] = Antiproliferative activity against human BT474 spheroids after 3 days by CellTiter-Glo assay; type: functional; settings: BT-474, 72 h
In short: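 They were treated at 0.001–10 μM for 3 days at 37 °C, with 1% SDS and 1% DMSO as controls. Viability was read by 3D CellTiter-Glo luminescence and IC50 taken from the log plot. Each experiment was run three times (SD).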

[22] = biological target: T1, Receptor tyrosine-protein kinase erbB-2; test: Binding affinity to HER2 domain-4 (unknown origin) by SPR assay

T1 sequence (P04626 whole entry, the tested form may be a part): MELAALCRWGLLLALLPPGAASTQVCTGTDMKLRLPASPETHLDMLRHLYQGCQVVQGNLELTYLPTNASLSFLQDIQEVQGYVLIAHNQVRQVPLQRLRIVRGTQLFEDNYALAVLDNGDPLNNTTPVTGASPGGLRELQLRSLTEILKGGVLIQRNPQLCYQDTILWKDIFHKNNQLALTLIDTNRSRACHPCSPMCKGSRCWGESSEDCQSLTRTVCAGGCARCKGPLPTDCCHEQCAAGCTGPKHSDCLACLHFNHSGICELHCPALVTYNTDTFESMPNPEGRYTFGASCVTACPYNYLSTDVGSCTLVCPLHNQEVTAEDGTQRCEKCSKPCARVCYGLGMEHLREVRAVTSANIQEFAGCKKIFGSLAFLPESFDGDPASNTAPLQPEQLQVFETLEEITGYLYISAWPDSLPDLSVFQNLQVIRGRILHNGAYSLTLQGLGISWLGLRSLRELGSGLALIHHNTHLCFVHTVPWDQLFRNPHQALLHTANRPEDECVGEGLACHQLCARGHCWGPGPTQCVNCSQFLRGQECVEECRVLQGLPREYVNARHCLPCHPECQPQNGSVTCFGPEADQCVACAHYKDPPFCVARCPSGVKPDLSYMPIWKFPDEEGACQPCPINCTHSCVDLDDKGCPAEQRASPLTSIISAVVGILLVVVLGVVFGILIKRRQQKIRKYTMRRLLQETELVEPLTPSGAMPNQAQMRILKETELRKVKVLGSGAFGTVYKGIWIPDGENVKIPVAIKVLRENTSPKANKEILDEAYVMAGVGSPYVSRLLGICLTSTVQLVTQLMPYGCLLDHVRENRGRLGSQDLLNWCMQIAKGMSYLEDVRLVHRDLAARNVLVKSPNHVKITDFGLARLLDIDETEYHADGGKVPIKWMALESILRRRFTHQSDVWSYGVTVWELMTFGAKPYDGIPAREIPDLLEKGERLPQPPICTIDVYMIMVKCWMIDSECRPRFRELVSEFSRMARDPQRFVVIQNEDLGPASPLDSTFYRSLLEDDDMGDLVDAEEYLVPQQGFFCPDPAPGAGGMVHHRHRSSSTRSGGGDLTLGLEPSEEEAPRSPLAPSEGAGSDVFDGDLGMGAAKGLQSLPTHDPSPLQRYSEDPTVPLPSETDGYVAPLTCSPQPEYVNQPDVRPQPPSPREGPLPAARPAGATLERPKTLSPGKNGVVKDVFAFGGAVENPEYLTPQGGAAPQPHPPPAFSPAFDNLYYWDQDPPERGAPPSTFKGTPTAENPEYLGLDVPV

Kd [5]: 1 µM
SMILES: N=C(N)NCCC[C@H](N)C(=O)N[C@@H](CC(=O)N[C@@H](Cc1ccccc1)C(=O)O)c1cccc2ccccc12
IC50 [1]: > 50 µM | Activity [2]: 67% | Activity [3]: 5.7% | Activity [4]: 23.6%

SMILES: COc1cccc2c1C(=O)c1c(O)c3c(c(O)c1C2=O)C[C@@](O)(C(=O)CO)C[C@@H]3O[C@H]1C[C@H](NC(=O)CCCC(=O)N[C@@H](CCCNC(=N)N)C(=O)N[C@@H](CC(=O)N[C@@H](Cc2ccccc2)C(=O)O)c2cccc3ccccc23)[C@H](O)[C@H](C)O1
IC50 [6]: 0.8 µM | Drug uptake [7]: Active | Drug uptake [8]: Active | Drug uptake [9]: Active | Drug uptake [10]: Active | Drug uptake [11]: Active | metabolised at 4 h, 50 µM [12]: 50%

Drug uptake [7]: Active | Drug uptake [18]: Active | Drug uptake [8]: Active | Drug uptake [19]: Active | Drug uptake [20]: Active | Kd [22]: 11000 µM
SMILES: COc1cccc2c1C(=O)c1c(O)c3c(c(O)c1C2=O)C[C@@](O)(C(=O)CO)C[C@@H]3O[C@H]1C[C@H](N)[C@H](O)[C@H](C)O1 [DOXORUBICIN]
IC50 [13]: 0.053 µM | IC50 [14]: 0.041 µM | IC50 [15]: 0.034 µM | IC50 [16]: 0.27 µM | IC50 [17]: 0.11 µM | IC50 [1]: 0.15 µM | Activity [3]: 3.7% | IC50 [21]: 0.18 µM
